Experimental data: ChEMBL document CHEMBL1250515, “4-(3-Halo/amino-4,5-dimethoxyphenyl)-5-aryloxazoles and -N-methylimidazoles that are cytotoxic against combretastatin A resistant tumor cells and vascular disrupting in a cisplatin resistant germ cell tumor model” (J Med Chem, 2010)
Active and inactive are the calls of the source. No cut-off for these calls is given here.

How the values were obtained:
[1] = tested on: HL-60; assay: Cytotoxicity against human HL60 cells after 72 hrs by MTT assay; assay type: functional, cell-based; details: HL-60, 72 h
Procedure, shortened: (§1)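 MTT read-out. HL-60 seeded at 5 × 10⁵/mL and adherent lines at 5 × 10⁴/mL, precultured 24 h, then exposed to compounds for 72 h at 37 °C, 5% CO₂. MTT final 0.05% (HL-60, 518A2) or 0.1% (others), 2 h. Formazan dissolved in SDS/DMSO/acetic acid; A570 minus A630. Quadruplicates; viability relative to controls; IC50 from four-parameter Hill fit.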

[2] = Cytotoxicity against human 518A2 cells after 72 hrs by MTT assay; assay type: functional, cell-based; details: 518A2, 72 h; procedure, shortened: as §1
[3] = tested on: HL-60; assay: Induction of apoptosis in human HL60 cells assessed as intact mitochondria at 5 uM after 72 hrs relative to control; assay type: functional
[4] = tested on: HL-60; assay: Induction of apoptosis in human HL60 cells assessed as ROS production at 50 uM after 24 hrs by NBT reduction assay relative to control; assay type: functional
[5] = tested on: HT-29; assay: Cytotoxicity against human HT-29 cells after 72 hrs by MTT assay; assay type: functional, cell-based; details: HT-29, 72 h; procedure, shortened: as §1
[6] = tested on: 518A2; assay: Induction of apoptosis in human 518A2 cells assessed as intact mitochondria at 5 uM after 72 hrs relative to control; assay type: functional
[7] = tested on: 518A2; assay: Induction of apoptosis in human 518A2 cells assessed as ROS production at 50 uM after 24 hrs by NBT reduction assay relative to control; assay type: functional
[8] = Inhibition of tubulin polymerization by fluorescence-based assay; details: TDE = time-dependent effect
Procedure, shortened: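 Purified tubulin polymerization kit, fluorescence-based; polymerization followed as relative fluorescence units at excitation 360 nm and emission 465 nm. Compounds and reference agents tested at 3 μM. Four to five independent experiments.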

[9] = tested on: 1411HP; assay: Antitumor activity against human 1411HP cells xenografted in mouse assessed as swelling of tumor at 30 mg/kg, ip after 24 hrs; assay type: functional, organism-based; set-up: dose 30 mg/kg
Procedure, shortened: (§2)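 Mice carried subcutaneous left-flank xenografts from 10 million 1411HP cells in 150 μL PBS. After 4 weeks, two mice with tumors of ~1 cm³ received a single ip dose of 30 mg/kg. Tumors were inspected for swelling and hemorrhage after 24 h. Body weight was recorded twice weekly, and daily during therapy.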

[10] = Cytotoxicity against human vinblastine-resistant KBV1 cells after 72 hrs by MTT assay; assay type: functional, cell-based; details: KB-V1, 72 h; procedure, shortened: as §1
[11] = species: Gallus gallus; assay: Antiangiogenic activity in vascular system of fertilized chicken embryo assessed as complete degradation of vascular system after 3 days by CAM assay; assay type: functional, tissue-based
[12] = species: Gallus gallus; assay: Antiangiogenic activity in vascular system of fertilized chicken embryo assessed as vessel shrinkage after 24 hrs by CAM assay; assay type: functional, tissue-based
[13] = Cytotoxicity against human multidrug-resistant MCF7/Topo cells after 72 hrs by MTT assay; assay type: functional, cell-based; procedure, shortened: as §1
[14] = tested on: 1411HP; assay: Antitumor activity against human 1411HP cells xenografted in mouse assessed as intratumoral hemorrhage at 30 mg/kg, ip after 24 hrs; assay type: functional, organism-based; set-up: dose 30 mg/kg; procedure, shortened: as §2
[15] = tested on: 1411HP; assay: Antitumor activity against human 1411HP cells xenografted in mouse assessed as slow regrowth of tumor at 30 mg/kg, ip single dose
[16] = tested on: HL-60; assay: Induction of apoptosis in human HL60 cells at 10 uM after 16 hrs by TUNEL assay; assay type: functional
[17] = Cytotoxicity against human H12.1 cells after 96 hrs by SRB assay; assay type: functional, cell-based
Procedure, shortened: (§3)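 Germ cell tumor lines seeded on day 0 at densities ensuring exponential growth, exposed from day 1 to drug at 0.001–10 μM in medium. Surviving cells relative to untreated controls read on day 5 by sulforhodamine B colorimetric assay (96 h exposure). IC50 from four-parameter Hill fit of concentration-response curves.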

[18] = Cytotoxicity against human cisplatin-resistant 1411HP cells after 96 hrs by SRB assay; assay type: functional, cell-based; procedure, shortened: as §3
[19] = tested on: 1411HP; assay: Antitumor activity against human 1411HP cells xenografted in mouse assessed as tumor regression at 20 mg/kg, ip administered on day 16/17 and 35/36; assay type: functional, organism-based; set-up: dose 20 mg/kg
[20] = tested on: Mus musculus; assay: Toxicity in human 1411HP cells xenografted mouse at 30 mg/kg, ip; assay type: organism-based; set-up: dose 30 mg/kg, route intraperitoneal; details: in vivo; procedure, shortened: as §2
[21] = tested on: 1411HP; assay: Antitumor activity against human 1411HP cells xenografted in mouse assessed as prolonged periods of stabilization at 20 mg/kg, ip administered on day 16/17 and 35/36; assay type: functional, organism-based; set-up: dose 20 mg/kg
[22] = tested on: Mus musculus; assay: Toxicity in human 1411HP cells xenografted mouse at 20 mg/kg, ip administered on day 16/17 and 35/36; assay type: organism-based; set-up: dose 20 mg/kg, route intraperitoneal; details: in vivo
[23] = tested on: Mus musculus; assay: Toxicity in human 1411HP cells xenografted mouse at 20 mg/kg, ip qd for 2 days; assay type: organism-based; set-up: dose 20 mg/kg, route intraperitoneal
Procedure, shortened: (§4)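 Subcutaneous flank xenografts were grown from 10 million 1411HP cells in 150 μL PBS. Two mice with tumors of ~2.5 cm³ were dosed ip at 20 mg/kg on 2 consecutive days. Tumor volume was measured by caliper as a² × b × 0.5. Body weight was recorded twice weekly, and daily during therapy.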

[24] = tested on: 1411HP; assay: Antitumor activity against human 1411HP cells xenografted in mouse assessed as slow regrowth of tumor at 20 mg/kg, ip qd for 2 days; assay type: functional, organism-based; set-up: dose 20 mg/kg; procedure, shortened: as §4
[25] = tested on: 1411HP; assay: Antitumor activity against human 1411HP cells xenografted in mouse assessed as tumor regression at 20 mg/kg, ip qd for 2 days; assay type: functional, organism-based; set-up: dose 20 mg/kg; procedure, shortened: as §4
[26] = tested on: Mus musculus; assay: Toxicity in human 1411HP cells xenografted mouse assessed as body weight change at 20 mg/kg, ip administered on day 16/17 and 35/36; assay type: organism-based; set-up: dose 20 mg/kg, route intraperitoneal; details: in vivo

| SMILES | IC50 [1] [nM] | IC50 [2] [nM] | Activity [3] [%] | Activity [4] [%] | IC50 [5] [nM] | Activity [6] [%] | Activity [7] [%] | IC50 [10] [nM] | IC50 [13] [nM] | further results |
| --- | --- | --- | --- | --- | --- | --- | --- | --- | --- | --- |
| COc1cc(-c2ncn(C)c2-c2ccc(N(C)C)cc2)cc(Br)c1OC.Cl | 0.2 | 860 | 63 | 1.6 | 4.3 | 82 | 6.7 | – | – | – |
| COc1ccc(-c2c(-c3cc(Br)c(OC)c(OC)c3)ncn2C)cc1N.Cl.Cl | 0.1 | 6.4 | 66 | 1.5 | 0.02 | 80 | 3.8 | 200 | 340 | inhibition [8]: tde; Activity [9]: Active; Activity [11]: inactive; Activity [12]: inactive; Activity [14]: Active; Activity [15]: Active; Activity [16]: 60%; IC50 [17]: 22 nM; IC50 [18]: 54 nM |
| COc1ccc(-c2c(-c3cc(N)c(OC)c(OC)c3)ncn2C)cc1F.Cl | > 10000 | > 10000 | 90 | 1.2 | > 50000 | 98 | 1.4 | – | – | – |
| COc1cc(-c2ncn(C)c2-c2ccc(N(C)C)cc2)cc(Cl)c1OC.Cl | 0.02 | 2300 | 61 | 2.4 | 0.2 | 80 | 6 | – | – | – |
| COc1ccc(-c2c(-c3cc(Cl)c(OC)c(OC)c3)ncn2C)cc1F.Cl | > 10000 | 400 | 55 | 1.6 | 530 | 84 | 4.8 | – | – | – |
| COc1ccc(-c2c(-c3cc(N)c(OC)c(OC)c3)ncn2C)cc1O.Cl | 4600 | 2800 | 76 | 1.1 | > 100000 | 94 | 1.8 | – | – | – |
| COc1cc(-c2ncoc2-c2ccc(N(C)C)cc2)cc(N)c1OC.Cl | 0.9 | 110 | 62 | 1.4 | > 15000 | 82 | 3.3 | – | – | – |
| COc1cc(-c2ncn(C)c2-c2ccc3c(Cl)cn(C)c3c2)cc(N)c1OC.Cl | 0.04 | 3100 | 60 | 1.6 | 14 | 77 | 6.4 | 160 | 3.8 | – |
| COc1ccc(-c2c(-c3cc(Br)c(OC)c(OC)c3)ncn2C)cc1F.Cl | 9700 | 66 | 60 | 1.4 | 510 | 89 | 3.9 | – | – | – |
| COc1ccc(-c2c(-c3cc(OC)c(OC)c(OC)c3)ncn2C)cc1N | > 100000 | > 100000 | 74 | 2.2 | 64 | 87 | 1.5 | 300 | > 10000 | – |
| COc1ccc(-c2c(-c3cc(Cl)c(OC)c(OC)c3)ncn2C)cc1N.Cl.Cl | 0.2 | 62 | 65 | 1.8 | 0.06 | 80 | 4.4 | 400 | 320 | inhibition [8]: tde; Activity [19]: Active; Activity [9]: Active; Activity [20]: Non-toxic; Activity [11]: Active; Activity [12]: Active; Activity [21]: Active; Activity [22]: Non-toxic; Activity [14]: Active; Activity [23]: Non-toxic; Activity [24]: Active; Activity [25]: Active; Activity [16]: 60%; Activity [26]: Non-toxic; IC50 [17]: 30 nM; IC50 [18]: 60 nM |
| COc1ccc(/C=C\c2cc(OC)c(OC)c(OC)c2)cc1O [COMBRETASTATIN A4] | 0.1 | 18 | – | – | 3600 | – | – | 0.4 | 500 | – |
| COc1ccc(-c2ocnc2-c2cc(N)c(OC)c(OC)c2)cc1N.Cl | 3.8 | 2 | 62 | 1.5 | 57 | 85 | 3.5 | 0.01 | 1.23 | Activity [11]: inactive; Activity [12]: inactive; Activity [16]: 60% |
